Source: PubChem BioAssay AID488843 (Broad Institute, 2010)
The source made the active and inactive calls.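 Rule for the calls: active = compound whose fitted half-maximal VEGF mRNA rise lies within ten times its top tested dose; inconclusive = flat response of 30 to 70% or a poor curve fit; inactive = the rest, including reverse-direction effects.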

Tested on: not listed separately
Test: VEGF mRNA induction via HIF pathway, dose response, cell-based, U2OS, RT-PCR, dry powder (AID 488843)
Details: U2OS VEGF mRNA induction, RT-PCR; at 38 µM (top of the series)
Method in brief: (§1)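 Assay system: U2OS osteosarcoma cells, VEGF-A transcript / Dosing: dose-response series of compounds, pinned in duplicate / Detection: multiplex TaqMan RT-qPCR, VEGF-A FAM, beta-actin VIC / Schedule: 24 h pre-growth, 24 h treatment, 37 °C / Replicates: duplicates / Controls: DMSO wells as negative reference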

SMILES	activation (VEGF mRNA increase)
CN(C)CCNC(=O)c1cc(-c2ccccc2)on1	4% (inactive)
O=C(Nc1nc2ccccc2s1)c1cc(-c2ccccc2)on1	4.08% (inactive)
Cn1c(-c2ccccc2)cnc1NC(=O)c1cc(-c2ccccc2)on1	-1.36% (inactive)
CC(C)(C)CCNC(=O)c1cc(-c2ccccc2)on1	13.5% (inactive)
O=C(c1cc(-c2ccccc2)on1)N1CCC(N2CCOCC2)CC1	13% (inactive)
O=C(NC1Cc2ccccc2C1)c1cc(-c2ccccc2)on1	-0.187% (inactive)
O=C(Nc1nc(-c2ccccc2)cs1)c1cc(-c2ccccc2)on1	3.91% (inactive)
O=C(Nc1ncc(-c2ccccc2)o1)c1cc(-c2ccccc2)on1	1.3% (inactive)
Cc1ccc(CNC(=O)c2cc(-c3ccccc3)on2)cc1	-3.43% (inactive)
O=C(NC1CCc2ccccc2C1)c1cc(-c2ccccc2)on1 (centres undefined)	14.2% (inactive)
O=C(Nc1ncc2ccccc2n1)c1cc(-c2ccccc2)on1	17.1% (inactive)
O=C(Nc1cnc2ccccc2c1)c1cc(-c2ccccc2)on1	3.98% (inactive)
O=C(Nc1nnc(-c2ccccc2)s1)c1cc(-c2ccccc2)on1	3.52% (inactive)
Cn1c(NC(=O)c2cc(-c3ccccc3)on2)nc2ccccc21	2.87% (inactive)
O=C(NCc1ccccc1)c1cc(-c2ccccc2)on1	12.2% (inactive)
Cc1cccc(CNC(=O)c2cc(-c3ccccc3)on2)c1	11.8% (inactive)
O=C(Nc1cn2ccccc2n1)c1cc(-c2ccccc2)on1	20.3% (inactive)
O=C(NCC1CCCCC1)c1cc(-c2ccccc2)on1	-2.06% (inactive)
Cc1ccccc1CNC(=O)c1cc(-c2ccccc2)on1	22.6% (inactive)
O=C(c1cc(-c2ccccc2)on1)N1CCC(N2CCCC2)CC1	9.95% (inactive)
O=C(NCCN1CCCCC1)c1cc(-c2ccccc2)on1	14.3% (inactive)
Cc1cccc(NC(=O)c2cc(-c3ccccc3)on2)n1	-4.09% (inactive)
O=C(c1cc(-c2ccccc2)on1)N1CCc2cccnc21	5.19% (inactive)
O=C(c1cc(-c2ccccc2)on1)N1CCN(c2ccncc2)CC1	34.7% (inactive)
O=C(c1cc(-c2ccccc2)on1)N1CCC(CO)CC1	14.4% (inactive)
CN1CCN(C(=O)c2cc(-c3ccccc3)on2)CC1	-1.09% (inactive)

Tested on: U2OS VEGF mRNA induction, RT-PCR
Test: as above
Details: not given
Method in brief: as §1

SMILES	AC50 [µM]
O=C(NCCCN1CCOCC1)c1cc(-c2ccccc2)on1	30.7
c1ccc(-c2nnc(-c3ccccn3)nc2Nc2cnc3ccccc3n2)cc1	4.81
Cc1ccc(Nc2nc(-c3ccccn3)nnc2-c2ccccc2)cn1	8.83
c1ccc(-c2nnc(Nc3nc(-c4ccccn4)nnc3-c3ccccc3)s2)cc1	2.81
O=C(Nc1ccc2ccccc2n1)c1cc(-c2ccccc2)on1	7.99
O=C(NCCCn1ccnc1)c1cc(-c2ccccc2)on1	16
c1ccc(-c2nnc(-c3ccccn3)nc2N2CCC(N3CCOCC3)CC2)cc1	8.46
OCC1CCN(c2nc(-c3ccccn3)nnc2-c2ccccc2)CC1	11.1
c1ccc(-c2cnc(Nc3nc(-c4ccccn4)nnc3-c3ccccc3)s2)cc1	4.96
CN(C)c1nc(-c2ccccn2)nnc1-c1ccccc1	6.38
c1ccc(-c2csc(Nc3nc(-c4ccccn4)nnc3-c3ccccc3)n2)cc1	2.69
O=C(NCCCO)c1cc(-c2ccccc2)on1	22.3
OCCCNc1nc(-c2ccccn2)nnc1-c1ccccc1	10.7
c1ccc(-c2nnc(-c3ccccn3)nc2NCCCN2CCOCC2)cc1	9.7
O=C(NCCCCO)c1cc(-c2ccccc2)on1	8.59
CCCCNC(=O)c1cc(-c2ccccc2)on1	12.4
Cc1ccc(NC(=O)c2cc(-c3ccccc3)on2)cn1	38

SMILES	AC50 [µM]
Cc1cccc(CNc2nc(-c3ccccn3)nnc2-c2ccccc2)c1	3.83
c1ccc(-c2nnc(-c3ccccn3)nc2NCC2CC2)cc1	8.4
C=CCNc1nc(-c2ccccn2)nnc1-c1ccccc1	7
c1ccc(CNc2nc(-c3ccccn3)nnc2-c2ccccc2)cc1	7.55
c1ccc(-c2nnc(-c3ccccn3)nc2NCCN2CCOCC2)cc1	8.52
c1ccc(-c2nnc(-c3ccccn3)nc2Nc2nc3ccccc3s2)cc1	1.71
Cn1c(-c2ccccc2)cnc1Nc1nc(-c2ccccn2)nnc1-c1ccccc1	5.34
Cc1ccc(CNc2nc(-c3ccccn3)nnc2-c2ccccc2)cc1	3.46
Cc1cccc(Nc2nc(-c3ccccn3)nnc2-c2ccccc2)n1	12.9
CC(C)(C)CCNc1nc(-c2ccccn2)nnc1-c1ccccc1	3.58
O=C(NCC1CC1)c1cc(-c2ccccc2)on1	14.4
O=C(NCCN1CCOCC1)c1cc(-c2ccccc2)on1	19.6
c1ccc(-c2nnc(-c3ccccn3)nc2NCC2CCCCC2)cc1	3.04
c1ccc(-c2nnc(-c3ccccn3)nc2N2CCN(c3ccncc3)CC2)cc1	7.31
Cc1ccccc1CNc1nc(-c2ccccn2)nnc1-c1ccccc1	5.64
CN1CCN(c2nc(-c3ccccn3)nnc2-c2ccccc2)CC1	8.76
